Experimental data taken from ChEMBL document CHEMBL4229446, “Development of Novel Monoamine Oxidase-B (MAO-B) Inhibitors with Reduced Blood-Brain Barrier Permeability for the Potential Management of Noncentral Nervous System (CNS) Diseases” (J Med Chem, 2018).

Tests used:
[1] = Tmax in C57BL/6 mouse brain at 23.4 mg/kg, sc administered as single dose measured 24 hrs by UPLC-MS/MS analysis; assay type: ADME, organism-based
Procedure, shortened: (§1)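 15 animals dosed, 3 killed at each of 1, 2, 4, 6 and 24 h. Plasma and brain homogenate (ammonium formate, acidified organic extraction) assayed by UPLC-MS/MS, brain ng/g taken as ng/mL. Noncompartmental parameters exclude values above/below quantification limit or undetected. Kp = AUClast brain/plasma.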

[2] = Metabolic stability in mouse liver microsomes assessed as parent compound remaining at 1 uM after 60 mins by UPLC-MS/MS analysis; assay type: ADME, microsome; conditions: liver microsomes, read-out: Stability
Procedure, shortened: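 Compound at 1 μM with 0.5 mg/mL mouse or human liver microsomes in 100 mM potassium phosphate pH 7.4, 3.3 mM MgCl2, 1 mM NADPH, at 37 °C. Started with NADPH; minus-NADPH control run. Stopped at 0, 5, 15, 30, 45 and 60 min with acetonitrile/formic acid plus internal standard. Parent remaining by UPLC-MS/MS, in triplicate.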

[3] = Ratio of AUClast in brain to plasma in C57BL/6 mouse at 23.4 mg/kg, sc administered as single dose measured 24 hrs by UPLC-MS/MS analysis; assay type: ADME, organism-based; procedure, shortened: as §1
[4] = Tmax in C57BL/6 mouse plasma at 23.4 mg/kg, sc administered as single dose measured 24 hrs by UPLC-MS/MS analysis; assay type: ADME, organism-based; procedure, shortened: as §1
[5] = Cmax in C57BL/6 mouse plasma at 23.4 mg/kg, sc administered as single dose measured 24 hrs by UPLC-MS/MS analysis; assay type: ADME, organism-based; parameters: dose 23.4 mg/kg, route subcutaneous; procedure, shortened: as §1
[6] = target: T1, Amine oxidase [flavin-containing] B (Homo sapiens, UniProt P27338); experiment: Inhibition of human recombinant MAO-B expressed in baculovirus infected BTI-TN-5B1-4 insect cells using benzylamine as substrate preincubated for 1 hr followed by substrate addition and measured after 30 mins by resazurin dye-based fluorescence assay; assay type: cell-based
T1 sequence (P27338 whole entry): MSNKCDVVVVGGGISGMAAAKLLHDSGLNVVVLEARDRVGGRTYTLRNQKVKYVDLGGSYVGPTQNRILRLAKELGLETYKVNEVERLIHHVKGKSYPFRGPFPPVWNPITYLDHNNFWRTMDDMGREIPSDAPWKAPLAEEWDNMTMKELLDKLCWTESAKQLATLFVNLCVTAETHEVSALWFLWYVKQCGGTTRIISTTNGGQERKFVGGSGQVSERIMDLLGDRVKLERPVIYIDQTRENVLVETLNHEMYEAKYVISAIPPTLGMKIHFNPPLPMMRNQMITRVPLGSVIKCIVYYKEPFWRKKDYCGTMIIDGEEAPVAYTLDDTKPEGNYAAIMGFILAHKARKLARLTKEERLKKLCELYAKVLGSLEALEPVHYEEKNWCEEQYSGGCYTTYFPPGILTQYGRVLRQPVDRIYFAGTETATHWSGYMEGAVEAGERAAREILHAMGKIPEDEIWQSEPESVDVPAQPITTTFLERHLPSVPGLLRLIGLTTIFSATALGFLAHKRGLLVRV

[7] = Apparent half-life of the terminal disposition phase in C57BL/6 mouse plasma at 23.4 mg/kg, sc administered as single dose measured 24 hrs by UPLC-MS/MS analysis; assay type: ADME, organism-based; conditions: read-out: t1/2 lambda z (converted); procedure, shortened: as §1
[8] = AUClast in C57BL/6 mouse plasma at 23.4 mg/kg, sc administered as single dose measured 24 hrs by UPLC-MS/MS analysis; assay type: ADME, organism-based; parameters: dose 23.4 mg/kg, time 0 - last, route subcutaneous; procedure, shortened: as §1
[9] = Cmax in C57BL/6 mouse brain at 23.4 mg/kg, iv administered as single dose measured 24 hrs by UPLC-MS/MS analysis; assay type: ADME, organism-based; parameters: dose 23.4 mg/kg, route intravenous
Procedure, shortened: (§2)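 21 animals dosed at 0 min, 3 killed per time point (0, 5, 15, 30 min, 1, 4, 24 h). Plasma extracted by protein precipitation/phospholipid removal. Brain homogenized in 50 mM ammonium formate, then extracted in acidified organic solvent. Both quantified by UPLC-MS/MS (MRM), brain ng/g taken as ng/mL. Noncompartmental analysis. Kp = AUClast brain/plasma.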

[10] = Tmax in C57BL/6 mouse plasma at 23.4 mg/kg, iv administered as single dose measured 24 hrs by UPLC-MS/MS analysis; assay type: ADME, organism-based; procedure, shortened: as §2
[11] = AUClast in C57BL/6 mouse brain at 23.4 mg/kg, sc administered as single dose measured 24 hrs by UPLC-MS/MS analysis; assay type: ADME, organism-based; parameters: dose 23.4 mg/kg, time 0 - last, route subcutaneous; procedure, shortened: as §1
[12] = Ratio of AUClast in brain to plasma in C57BL/6 mouse at 23.4 mg/kg, iv administered as single dose measured 24 hrs by UPLC-MS/MS analysis; assay type: ADME, organism-based; procedure, shortened: as §2
[13] = Apparent half-life of the terminal disposition phase in C57BL/6 mouse plasma at 24.5 mg/kg, sc administered as single dose measured 24 hrs by UPLC-MS/MS analysis; assay type: ADME, organism-based; conditions: read-out: t1/2 lambda z (converted)
Procedure, shortened: (§3)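 15 animals dosed, 3 sacrificed at each of 1, 2, 4, 6 and 24 h. Plasma and brain homogenate were extracted and quantified by UPLC-MS/MS. Parameters came from noncompartmental analysis. Values above or below the limit of quantification, or undetected, were omitted. Kp = AUClast brain/plasma.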

[14] = AUClast in C57BL/6 mouse brain at 24.5 mg/kg, iv administered as single dose measured 24 hrs by UPLC-MS/MS analysis; assay type: ADME, organism-based; parameters: dose 24.5 mg/kg, route intravenous, time 0 - last
Procedure, shortened: (§4)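 21 animals dosed at 0 min, 3 sacrificed at each of 0, 5, 15, 30 min, 1, 4 and 24 h. Plasma was extracted by protein precipitation with phospholipid removal. Brain was weighed, bead-homogenised in 50 mM ammonium formate and extracted in acidified organic solvent. Quantified by UPLC-MS/MS (MRM). Brain ng/g taken as ng/mL. Parameters came from noncompartmental analysis. Kp = AUClast brain/plasma.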

[15] = Tmax in C57BL/6 mouse brain at 24.5 mg/kg, iv administered as single dose measured 24 hrs by UPLC-MS/MS analysis; assay type: ADME, organism-based
Procedure, shortened: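 Brains weighed, portion bead-homogenised in 50 mM ammonium formate, extracted in acidified organic solvent, quantified by UPLC-MS/MS. ng/g taken as ng/mL. Tmax from noncompartmental analysis.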

[16] = Tmax in C57BL/6 mouse plasma at 24.5 mg/kg, iv administered as single dose measured 24 hrs by UPLC-MS/MS analysis; assay type: ADME, organism-based
Procedure, shortened: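 Plasma cleaned by protein precipitation with phospholipid removal, then UPLC-MS/MS in MRM mode. Tmax obtained by noncompartmental analysis.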

[17] = Tmax in C57BL/6 mouse brain at 24.5 mg/kg, po administered as single dose measured 24 hrs by UPLC-MS/MS analysis; assay type: ADME, organism-based
Procedure, shortened: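 Brain portion homogenised in 50 mM ammonium formate with beads, acidified organic extraction, UPLC-MS/MS. ng/g read as ng/mL. Noncompartmental analysis; values above or below quantification limit, or undetected, excluded.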

[18] = Cmax in C57BL/6 mouse plasma at 24.5 mg/kg, iv administered as single dose measured 24 hrs by UPLC-MS/MS analysis; assay type: ADME, organism-based; parameters: dose 24.5 mg/kg, route intravenous; procedure, shortened: as §4
[19] = Ratio of AUClast in brain to plasma in C57BL/6 mouse at 24.5 mg/kg, po administered as single dose measured 24 hrs by UPLC-MS/MS analysis; assay type: ADME, organism-based; procedure, shortened: as §3
[20] = Cmax in C57BL/6 mouse plasma at 24.5 mg/kg, sc administered as single dose measured 24 hrs by UPLC-MS/MS analysis; assay type: ADME, organism-based; parameters: dose 24.5 mg/kg, route subcutaneous; procedure, shortened: as §3

SMILES | Tmax [1] | remaining at 1 h, 1 µM [2] | Kp at 24 h [3] | Tmax [4] | Cmax [5] | IC50 [6] | half-life [7] | AUC(0-t) at 24 h [8] | Cmax [9] | Tmax [10] | AUC(0-t) at 24 h [11] | Kp at 24 h [12] | half-life [13] | AUC(0-t) at 24 h [14] | Tmax [15] | Tmax [16] | Tmax [17] | Cmax [18] | Kp at 24 h [19] | Cmax [20]
CN(CC(=O)O)[C@H](CC#N)Cc1ccc(OCc2ccc(Cl)c(Cl)c2)cc1 | 1 h | 39% | 0.005 | 1 h | 13300 ng/mL | 206 nM | 3.62 h | 35100 ng·h/mL | 305 ng/mL | 5 min | 176 ng·h/mL | 0.004 | – | – | – | – | – | – | – | –
C[C@H](Cc1ccc(OCc2ccc(Br)c(Cl)c2)cc1)N(C)CC(=O)O | – | – | – | – | – | – | – | – | – | – | – | – | 4.81 h | 10700 ng·h/mL | 4 h | 5 min | 6 h | 16700 ng/mL | 0.12 | 7110 ng/mL
